The species named for assay [1] is Cavia porcellus. Briefly: In vitro bronchodilatory activity in guinea pig isolated tracheal strips. As to conditions: Trachea. The class given is functional.
Assay [2] concerns the target T1, Thromboxane-A synthase (Rattus norvegicus) (UniProt P49430).
T1 sequence (whole entry): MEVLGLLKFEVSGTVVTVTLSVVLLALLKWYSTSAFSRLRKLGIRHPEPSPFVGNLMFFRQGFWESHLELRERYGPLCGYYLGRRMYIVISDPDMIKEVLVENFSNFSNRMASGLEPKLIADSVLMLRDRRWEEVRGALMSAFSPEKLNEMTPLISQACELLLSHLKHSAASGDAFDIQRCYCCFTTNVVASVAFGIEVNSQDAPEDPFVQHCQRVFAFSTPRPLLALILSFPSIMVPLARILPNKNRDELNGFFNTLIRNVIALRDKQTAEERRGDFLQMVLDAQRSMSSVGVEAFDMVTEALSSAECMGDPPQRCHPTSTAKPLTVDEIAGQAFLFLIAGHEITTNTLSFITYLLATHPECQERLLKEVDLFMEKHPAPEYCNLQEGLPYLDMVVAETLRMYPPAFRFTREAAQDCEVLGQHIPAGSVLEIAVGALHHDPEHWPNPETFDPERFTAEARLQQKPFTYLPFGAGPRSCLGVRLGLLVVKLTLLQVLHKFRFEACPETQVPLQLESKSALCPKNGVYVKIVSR
The assay is described as follows: Tested ex vivo against TXA2 production in rat serum at 1 hr after peroral dose of 30 mg/kg and anesthetized with ether. The class given is functional, organism-based. Details: dose 30 mg/kg. Put shortly:
(§1)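 Male SD rats (240–260 g), fasted 20 h, dosed orally with compound in 0.5% carboxymethylcellulose or vehicle alone. At 1 h, ether anesthesia and 2 mL cardiac blood taken and clotted at 37 °C for 90 min.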

Assay [3] has as its system Thromboxane-A synthase (Oryctolagus cuniculus). Briefly: Tested in vitro against rabbit thromboxane A2 synthetase (TXA2) at 1 uM.
For assay [4], the system named is Cavia porcellus. The assay is described as follows: In vivo inhibitory effect on airway constriction induced by histamine 2-5 micro g/kg iv at 1 min after 10 mg/kg iv dose of compound. The class given is functional. The essentials: (§2)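 Male Dunkin-Hartley guinea pigs anesthetized with pentobarbital 35 mg/kg ip, jugular vein and trachea cannulated, ventilated at 10 mL/kg, 60 strokes/min. Insufflation pressure recorded. Histamine 2–5 μg/kg iv repeated every 10 min until a reproducible control response. Compound 10 mg/kg iv 1 min before the next challenge.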

Assay [5] addresses T1, Thromboxane-A synthase (Rattus norvegicus). Briefly: Tested ex vivo against TXA2 production in male SD rats at 1 hr after peroral dose of 30 mg/kg and anesthetized with ether. Type of assay: functional, organism-based. Details: dose 30 mg/kg. Put shortly: as §1
The test system of assay [6] is Cavia porcellus. The assay is described as follows: In vivo inhibitory effect on airway constriction induced by histamine 2-5 ug/kg iv at 1 min after 10 mg/kg iv dose of compound. Type of assay: functional. The essentials:
as §2

The subject of assay [7] is Rattus norvegicus. Briefly: Tested ex vivo against serum TXB2 production at 1 hr after oral dose of 3 mg/kg of drug to rat. The class given is functional. Put shortly:
as §1

The test system of assay [8] is Rattus norvegicus. The assay is described as follows: Tested ex vivo against serum TXB2 production at 1 hr after oral dose of 30 mg/kg of drug to rat. Type of assay: functional. Put shortly:
as §1

Some results are limits rather than exact numbers.

Turning to `CC(C)Cn1nc(-c2cncs2)c2ccccc2c1=O`, the midpoint of inhibition in assay [1], the IC50, lay at 2.4 µM.

Take `Oc1nnc(-n2cncn2)c2ccccc12`: in assay [1], the 50% inhibitory concentration (IC50) (as a rule, the concentration that inhibits the measured activity by half) is 16.6 µM.

For `CCCCn1nc(-c2cccnc2)c2ccccc2c1=O`, the results for the inhibition in assay [2] and in assay [3] were 100% and 91%, respectively. Also, in assay [1], inhibition was half-maximal at 2.29 µM (IC50).

For the compound `O=c1c2ccccc2c(-c2cccnc2)nn1CCSC1=NCCS1`, the IC50 in assay [1] is 10.5 µM.

Take `O=c1c2ccccc2c(-c2cccnc2)nn1S(=O)(=O)c1ccccc1`: in assay [1], it took 14.8 µM to reach half-maximal inhibition (IC50). Also, the inhibition (as a rule, the percentage by which the read-out fell short of the control) in assay [3] was 96%.

With `CCn1nc(-c2cnccn2)c2ccccc2c1=O`, the IC50 in assay [1] is 11 µM. In addition, the inhibition in assay [3] stood at 37%.

As for `CC(C)=CCn1nc(-c2cccnc2)c2ccccc2c1=O`, half-maximal inhibition in assay [1] (IC50) was put at 1.38 µM. The inhibition in assay [3] is 94%.

As to `O=c1c2ccccc2c(-c2cccnc2)nn1C1CCCC1`, the inhibition in assay [2] was found to be 80%; in assay [3] it was 97%. This compound also gave an IC50 in assay [1] of 2.75 µM.

As to `O=c1c2ccccc2c(-c2cccnc2)nn1Cc1cccc(Cl)c1`, the IC50 in assay [1] was 4.17 µM. In addition, the inhibition in assay [3] stood at 95%.

Turning to `CCCCCCCCn1nc(-c2cccnc2)c2ccccc2c1=O`, inhibition in assay [1] was half-maximal at 21.9 µM (IC50). Besides, the inhibition in assay [3] amounted to 99%.

Regarding `COC(=O)c1ccc(Cn2nc(-c3cccnc3)c3ccccc3c2=O)cc1`, the midpoint of inhibition in assay [1], the IC50, lay at 5.89 µM. The compound also displayed an inhibition in assay [3] of 95%.

`O=c1c2ccccc2c(-c2cccnc2)nn1CCNS(=O)(=O)c1ccccc1`: the midpoint of inhibition in assay [1], the IC50, lay at 26.3 µM. Besides, the inhibition in assay [3] was found to be 93%.

Regarding `CCOC(=O)CCCn1nc(-c2cccnc2)c2ccccc2c1=O`, the IC50 in assay [1] is 10 µM. In assay [3], this compound returned an inhibition of 95%.

The compound `CC(=O)OCCn1nc(-c2cccnc2)c2ccccc2c1=O` showed an IC50 in assay [1] of 9.77 µM. This compound yielded an inhibition in assay [3] of 32%.

Take `CCn1nc(-c2cncs2)c2ccccc2c1=O`: the inhibition in assay [2] was 69%; in assay [3] it was 77%. In addition, it took 0.562 µM to reach half-maximal inhibition in assay [1] (IC50).

On to `C=CCn1nc(-c2cccnc2)c2ccccc2c1=O`, for which the inhibition in assay [2] stood at 82%; in assay [3], 70%. Besides, in assay [1], the IC50 was 2.14 µM. Further, 10 mg/kg produced 100% inhibition in vivo in assay [4].

`CC(C)NC(=O)CCCn1nc(-c2cccnc2)c2ccccc2c1=O` had an IC50 in assay [1] of 64.6 µM. Besides, the inhibition in assay [3] was 89%.

Consider `O=c1c2ccccc2c(-c2cccnc2)nn1CCCCSc1ncccn1`, for which, in assay [1], the IC50 is 6.17 µM. Moreover, in assay [3], the inhibition stood at 96%.

Turning to `Oc1nnc(-c2cccnc2)c2ccccc12`, the inhibition is 78% in assay [2] and 26% in assay [3]. For the same compound, in assay [1], the IC50 was 10.2 µM.

Compound `O=c1c2ccccc2c(-c2cccnc2)nn1CCSc1ncccn1` showed an IC50 in assay [1] of 11 µM. In assay [3], this compound gave an inhibition of 86%.

For `O=c1c2ccccc2c(-c2cccnc2)nn1CC1CCCCC1`, the IC50 in assay [1] is 0.209 µM. The compound further gave an inhibition in assay [3] of 98%.

Regarding `Oc1nnc(-c2cncs2)c2ccccc12`, the inhibition in assay [2] was found to be 70%; in assay [3], 38%. Besides, the IC50 in assay [1] was 1.2 µM.

For the compound `O=C(O)Cn1nc(-c2cccnc2)c2ccccc2c1=O`, the IC50 in assay [1] is over 100 µM. The inhibition in assay [3] came out at 13%.

Regarding `O=c1c2ccccc2c(-c2cccnc2)nn1CCSc1ccccc1`, 9.12 µM corresponded to half-maximal inhibition in assay [1] (IC50). Moreover, the inhibition in assay [5] was 52%.

With `CC(C)n1nc(-c2cccnc2)c2ccccc2c1=O`, the inhibition in assay [2] was 82%; in assay [3], 87%. In assay [1], this compound had an IC50 of 3.09 µM.

Take `COCCn1nc(-c2cccnc2)c2ccccc2c1=O`: in assay [1], the IC50 is 9.33 µM. In assay [3], this compound displayed an inhibition of 55%.

As for `CCn1nc(-n2ccnc2)c2ccccc2c1=O`, the inhibition in assay [2] amounted to 72%; in assay [3], 53%. The compound further gave an IC50 in assay [1] of 5.37 µM.

Turning to `Cn1nc(-c2cccnc2)c2ccccc2c1=O`, the inhibition in assay [2] stood at 94%; in assay [3], 63%. The 50% inhibitory concentration (IC50) in assay [1] was 11.5 µM. The inhibition in vivo (in general, the relative decrease from the control value, in per cent) at 10 mg/kg in assay [6] was determined as 97%.

Turning to `O=C(O)c1ccc(Cn2nc(-c3cccnc3)c3ccccc3c2=O)cc1`, the 50% inhibitory concentration (IC50) in assay [1] is 17 µM. For the same compound, in assay [3], the inhibition was 64%.

In assay [1], `CCn1nc(-c2cncnc2)c2ccccc2c1=O` had an IC50 of 9.55 µM. For the same compound, the inhibition in assay [3] worked out at 26%.

In the case of `NCCn1nc(-c2cccnc2)c2ccccc2c1=O`, the IC50 in assay [1] is over 100 µM. For the same compound, in assay [3], the inhibition amounted to 29%.

In turn, `O=C(O)/C=C/c1ccc(Cn2ccnc2)cc1` [OZAGREL] registered an inhibition in assay [2] of 92%. This compound had an IC50 in assay [1] of over 1000 µM. This compound also showed an inhibition in vivo at 10 mg/kg in assay [4] of 0%. For the same compound, the inhibition in vivo at 3 mg/kg in assay [7] amounted to 86%. In addition, the inhibition in vivo at 30 mg/kg in assay [8] was found to be 92%.

As to `CCn1nc(-c2nccs2)c2ccccc2c1=O`, the inhibition in assay [2] is 5%; in assay [3] it was 4%. Further, the IC50 in assay [1] is 3.16 µM.

As to `O=c1c2ccccc2c(-c2cccnc2)nn1CCn1cnnn1`, the inhibition in assay [2] was determined as 77%; in assay [3], 43%. The compound further gave an IC50 in assay [1] of 24 µM.

In the case of `O=C(O)CCCn1nc(-c2cccnc2)c2ccccc2c1=O`, the IC50 in assay [1] is over 100 µM. The inhibition in assay [3] is 73%.

The compound `Oc1nnc(-c2nccs2)c2ccccc12` showed an IC50 in assay [1] of 4.57 µM. The same compound gave an inhibition in assay [5] of 23%.

As to `O=c1c2ccccc2c(-c2cccnc2)nn1Cc1ccccc1`, the figures for the inhibition in assay [2] and in assay [3] were 86% and 97%, respectively. Moreover, half-maximal inhibition in assay [1] (IC50) required 2.45 µM.

As to `O=C1c2ccccc2C(=O)N1CCn1nc(-c2cccnc2)c2ccccc2c1=O`, the IC50 in assay [1] was 21.9 µM. This compound gave an inhibition in assay [3] of 87%.

In assay [1], `CCn1nc(-n2cncn2)c2ccccc2c1=O` had an IC50 of 15.8 µM. Also, in assay [3], the inhibition was 0%.

As to `CCOC(=O)Cn1nc(-c2cccnc2)c2ccccc2c1=O`, the figures for the inhibition in assay [2] and in assay [3] were 0% and 28%, respectively. Besides, in assay [1], half-maximal inhibition (IC50) was put at 43.7 µM.

In turn, `CC(=O)Cn1nc(-c2cccnc2)c2ccccc2c1=O` showed an IC50 in assay [1] of 40.7 µM. This compound yielded an inhibition in assay [3] of 13%.

Consider `O=c1c2ccccc2c(-c2cccnc2)nn1CCn1ccnc1`, for which, in assay [4], the inhibition in vivo at 10 mg/kg turned out to be 97%. Also, the inhibition in assay [3] came out at 37%.

In assay [1], `O=c1c2ccccc2c(-c2cccnc2)nn1CCO` showed an IC50 of 4.57 µM. The compound also showed an inhibition in assay [3] of 69%.

As to `Oc1nnc(-n2ccnc2)c2ccccc12`, in assay [2], the inhibition amounted to 87%. Besides, the IC50 in assay [1] was 8.32 µM.

With `CCCn1nc(-c2cccnc2)c2ccccc2c1=O`, the inhibition was determined as 93% in assay [2] and 86% in assay [3]. The same compound gave an IC50 in assay [1] of 3.16 µM.

For the compound `CC(C)n1nc(-c2cncs2)c2ccccc2c1=O`, in assay [1], the IC50 is 3.39 µM. For the same compound, in assay [5], the inhibition is 71%.

On to `O=C(c1cccs1)n1nc(-c2cccnc2)c2ccccc2c1=O`, for which, in assay [1], the IC50 is 12.3 µM. Further, in assay [3], the inhibition came to 37%.

For the origin of these results see ChEMBL document CHEMBL1126557, “Novel antiasthmatic agents with dual activities of thromboxane A2 synthetase inhibition and bronchodilation. 2. 4-(3-Pyridyl)-1(2H)-phthalazinones” (J Med Chem, 1993).
